Active and inactive are the calls of the source. The calls are words filed in the database; no cut-off is given here.
Experiments:
[1] = system: LNCaP; assay: Reduction in R1881-induced increase in LCK 3'-UTR expression in human LNCaP cells at 10 uM measured after 24 hrs by qPCR analysis; format: functional, cell-based
Summary of the method: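 Cells seeded for 48 h, then exposed to 1 nM R1881 with or without 10 μM enzalutamide. RNA harvested 24 h after treatment. LCK transcript measured by qPCR with primers in the 3′UTR. n = 3.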

[2] = target: Histone acetyltransferase p300 (Homo sapiens) (UniProt Q09472); assay: Inhibition of p300 in human LNCaP cells assessed as reduction in R1881-induced increase in TMPRSS2 expression at 0.3 uM measured after 24 hrs by qPCR analysis; format: cell-based
Summary of the method: (§1)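 Cells seeded 48 h in their usual growth medium, then given 1 nM R1881 with or without 0.3 μM inhibitor. RNA harvested 24 h after treatment; transcripts quantified by qPCR. HULLK measured with two independent LCK primer pairs (exon 13 or 3′UTR). PSA and TMPRSS2 transcripts serve as checks that p300 inhibition worked. n = 3.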

[3] = target: Histone acetyltransferase p300 (Homo sapiens) (UniProt Q09472); assay: Inhibition of p300 in human LNCaP C4-2 cells assessed as effect on HULLK expression at 0.3 uM measured after 24 hrs by qpCR analysis; format: cell-based; summary of the method: as §1
[4] = target: Histone acetyltransferase p300 (Homo sapiens) (UniProt Q09472); assay: Inhibition of p300 in human LNCaP C4-2 cells assessed as reduction in R1881-induced increase in TMPRSS2 expression at 0.3 uM measured after 24 hrs by qPCR analysis; format: cell-based; summary of the method: as §1
[5] = target: Histone acetyltransferase p300 (Homo sapiens) (UniProt Q09472); assay: Inhibition of p300 in human LNCaP C4-2 cells assessed as reduction in R1881-induced increase in HULLK expression at 0.3 uM measured after 24 hrs by qPCR analysis; format: cell-based; summary of the method: as §1
[6] = target: Histone acetyltransferase p300 (Homo sapiens) (UniProt Q09472); assay: Inhibition of p300 in human LNCaP cells assessed as reduction in R1881-induced increase in PSA expression at 0.3 uM measured after 24 hrs by qPCR analysis; format: cell-based; summary of the method: as §1
[7] = target: Histone acetyltransferase p300 (Homo sapiens) (UniProt Q09472); assay: Inhibition of p300 in human LNCaP C4-2 cells assessed as reduction in R1881-induced increase in PSA expression at 0.3 uM measured after 24 hrs by qPCR analysis; format: cell-based; summary of the method: as §1
[8] = target: Histone acetyltransferase p300 (Homo sapiens) (UniProt Q09472); assay: Inhibition of p300 in human LNCaP cells assessed as effect on HULLK expression at 0.3 uM measured after 24 hrs by qpCR analysis; format: cell-based; summary of the method: as §1
[9] = target: Histone acetyltransferase p300 (Homo sapiens) (UniProt Q09472); assay: Inhibition of p300 in human LNCaP cells assessed as reduction in R1881-induced increase in HULLK expression at 0.3 uM measured after 24 hrs by qPCR analysis; format: cell-based; summary of the method: as §1

Chain of Histone acetyltransferase p300 (Homo sapiens) (Q09472 whole entry): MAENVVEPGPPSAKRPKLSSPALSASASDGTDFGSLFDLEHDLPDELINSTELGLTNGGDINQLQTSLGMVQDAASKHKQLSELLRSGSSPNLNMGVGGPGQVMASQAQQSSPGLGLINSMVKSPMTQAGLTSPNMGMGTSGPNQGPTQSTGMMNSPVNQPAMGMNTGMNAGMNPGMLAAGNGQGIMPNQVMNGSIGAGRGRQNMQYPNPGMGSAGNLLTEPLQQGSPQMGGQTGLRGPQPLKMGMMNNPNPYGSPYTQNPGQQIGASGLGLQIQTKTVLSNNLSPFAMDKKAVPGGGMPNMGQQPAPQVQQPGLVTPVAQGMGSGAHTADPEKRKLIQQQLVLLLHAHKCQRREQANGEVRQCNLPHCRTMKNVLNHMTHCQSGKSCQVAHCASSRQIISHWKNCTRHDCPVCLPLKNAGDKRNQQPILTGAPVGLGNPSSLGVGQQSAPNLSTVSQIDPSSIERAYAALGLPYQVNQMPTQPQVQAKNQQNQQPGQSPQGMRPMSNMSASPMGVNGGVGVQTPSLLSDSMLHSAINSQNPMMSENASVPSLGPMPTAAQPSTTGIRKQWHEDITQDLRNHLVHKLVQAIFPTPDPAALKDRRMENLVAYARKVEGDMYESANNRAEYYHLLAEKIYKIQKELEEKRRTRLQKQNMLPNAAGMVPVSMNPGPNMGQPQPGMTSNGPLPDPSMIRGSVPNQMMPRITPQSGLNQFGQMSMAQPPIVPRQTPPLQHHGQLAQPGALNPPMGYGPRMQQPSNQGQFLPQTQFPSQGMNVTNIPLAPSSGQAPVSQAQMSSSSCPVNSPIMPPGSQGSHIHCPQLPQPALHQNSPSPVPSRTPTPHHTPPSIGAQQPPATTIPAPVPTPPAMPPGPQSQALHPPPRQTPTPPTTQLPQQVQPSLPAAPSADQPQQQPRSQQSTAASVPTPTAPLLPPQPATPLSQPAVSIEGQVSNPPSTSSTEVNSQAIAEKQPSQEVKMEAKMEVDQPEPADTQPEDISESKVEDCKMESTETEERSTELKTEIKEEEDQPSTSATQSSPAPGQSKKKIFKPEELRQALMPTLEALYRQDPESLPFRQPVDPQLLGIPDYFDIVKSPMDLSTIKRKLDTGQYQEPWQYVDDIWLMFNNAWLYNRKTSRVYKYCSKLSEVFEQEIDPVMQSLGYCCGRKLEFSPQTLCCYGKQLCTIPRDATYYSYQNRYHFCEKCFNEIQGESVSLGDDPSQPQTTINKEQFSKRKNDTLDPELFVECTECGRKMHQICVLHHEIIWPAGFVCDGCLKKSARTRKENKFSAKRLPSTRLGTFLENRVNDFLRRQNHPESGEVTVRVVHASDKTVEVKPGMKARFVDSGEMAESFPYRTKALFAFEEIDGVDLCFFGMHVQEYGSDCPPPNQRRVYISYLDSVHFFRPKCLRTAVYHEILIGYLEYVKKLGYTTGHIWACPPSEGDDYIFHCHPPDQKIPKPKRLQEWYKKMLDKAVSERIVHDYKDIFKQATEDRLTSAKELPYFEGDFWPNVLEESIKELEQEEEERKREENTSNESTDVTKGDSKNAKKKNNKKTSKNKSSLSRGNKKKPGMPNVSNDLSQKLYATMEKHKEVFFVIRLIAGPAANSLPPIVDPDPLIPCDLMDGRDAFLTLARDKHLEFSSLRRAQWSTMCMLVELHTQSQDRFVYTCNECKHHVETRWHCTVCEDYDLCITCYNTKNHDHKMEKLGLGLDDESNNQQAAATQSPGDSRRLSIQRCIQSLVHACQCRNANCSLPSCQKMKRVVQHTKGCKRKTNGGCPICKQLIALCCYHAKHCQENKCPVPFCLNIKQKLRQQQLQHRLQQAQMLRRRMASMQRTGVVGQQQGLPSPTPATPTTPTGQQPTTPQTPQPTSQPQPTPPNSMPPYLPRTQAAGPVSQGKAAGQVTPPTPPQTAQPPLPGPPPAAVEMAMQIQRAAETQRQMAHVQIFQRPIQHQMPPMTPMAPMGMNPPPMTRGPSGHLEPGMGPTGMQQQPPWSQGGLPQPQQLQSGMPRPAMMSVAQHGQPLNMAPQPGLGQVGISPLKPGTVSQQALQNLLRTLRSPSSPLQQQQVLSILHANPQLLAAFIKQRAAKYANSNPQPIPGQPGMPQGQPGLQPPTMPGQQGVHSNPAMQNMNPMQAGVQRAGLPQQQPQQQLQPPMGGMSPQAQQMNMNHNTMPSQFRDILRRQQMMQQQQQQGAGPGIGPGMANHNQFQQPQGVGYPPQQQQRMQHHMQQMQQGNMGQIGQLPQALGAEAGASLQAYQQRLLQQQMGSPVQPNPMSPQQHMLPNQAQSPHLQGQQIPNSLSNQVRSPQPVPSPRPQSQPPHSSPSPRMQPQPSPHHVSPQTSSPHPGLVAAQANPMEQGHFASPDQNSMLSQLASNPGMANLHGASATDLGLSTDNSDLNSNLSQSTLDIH

Row | SMILES | Activity [1] | inhibition [2] | inhibition [3] | inhibition [4] | inhibition [5] | inhibition [6] | inhibition [7] | inhibition [8] | inhibition [9]
1 | CNC(=O)c1ccc(N2C(=S)N(c3ccc(C#N)c(C(F)(F)F)c3)C(=O)C2(C)C)cc1F | Active |  |  |  |  |  |  |  | 
2 | CNC(=O)Nc1ccc2c(c1)CC[C@@]21OC(=O)N(CC(=O)N(Cc2ccc(F)cc2)[C@@H](C)C(F)(F)F)C1=O |  | Active | inactive | Active | Active | Active | Active | inactive | Active

— ChEMBL document CHEMBL5712906, “Discovery of a novel long noncoding RNA overlapping the LCK gene that regulates prostate cancer cell growth” (2019)
